Laboratory results published in ChEMBL document CHEMBL2086229, “Synthesis and biological activities of 4-substituted pyrrolo[2,3-a]carbazole Pim kinase inhibitors” (Eur J Med Chem, 2012).
Calls of active or inactive are those of the source. The calls are words filed in the database; no cut-off is given here.

Assays:
[1] = biological target: T1, Serine/threonine-protein kinase pim-1 (Homo sapiens, UniProt P11309); experiment: Inhibition of human Pim1 using RSRHSSYPAGT as substrate assessed as residual activity at 10 uM
Target sequence in this assay (P11309 whole entry, looked up): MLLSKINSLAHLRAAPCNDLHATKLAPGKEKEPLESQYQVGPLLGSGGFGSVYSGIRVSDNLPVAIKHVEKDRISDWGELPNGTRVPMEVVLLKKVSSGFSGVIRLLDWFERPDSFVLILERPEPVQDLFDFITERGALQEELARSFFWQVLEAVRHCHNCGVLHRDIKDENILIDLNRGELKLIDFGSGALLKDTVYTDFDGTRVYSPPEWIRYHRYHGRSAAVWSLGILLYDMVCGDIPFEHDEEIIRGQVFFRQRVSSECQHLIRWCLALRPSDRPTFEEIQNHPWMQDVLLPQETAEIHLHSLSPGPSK

[2] = biological target: T1, Serine/threonine-protein kinase pim-1; experiment: Inhibition of human Pim1 using RSRHSSYPAGT as substrate assessed as residual activity at 1 uM
Target sequence in this assay (P11309 whole entry, looked up): as above

[3] = biological target: Serine/threonine-protein kinase pim-2 (Homo sapiens) (UniProt Q9P1W9); experiment: Inhibition of human Pim2 using RSRHSSYPAGT as substrate assessed as residual activity at 10 uM
Chain of Serine/threonine-protein kinase pim-2 (Homo sapiens) (Q9P1W9 whole entry, looked up): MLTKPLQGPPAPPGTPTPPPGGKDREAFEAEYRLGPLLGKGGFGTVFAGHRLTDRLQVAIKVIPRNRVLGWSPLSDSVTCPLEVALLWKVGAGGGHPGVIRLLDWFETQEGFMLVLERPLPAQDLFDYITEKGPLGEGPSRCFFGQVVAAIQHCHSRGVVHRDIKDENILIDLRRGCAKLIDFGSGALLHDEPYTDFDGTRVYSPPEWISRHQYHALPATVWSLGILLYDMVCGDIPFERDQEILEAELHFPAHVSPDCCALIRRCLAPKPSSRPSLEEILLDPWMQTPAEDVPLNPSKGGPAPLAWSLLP

[4] = biological target: Serine/threonine-protein kinase pim-2 (Homo sapiens) (UniProt Q9P1W9); experiment: Inhibition of human Pim2 using RSRHSSYPAGT as substrate assessed as residual activity at 1 uM
[5] = biological target: T2, Serine/threonine-protein kinase pim-3 (Homo sapiens, UniProt Q86V86); experiment: Inhibition of human Pim3 using RSRHSSYPAGT as substrate assessed as residual activity at 10 uM
[6] = biological target: T2, Serine/threonine-protein kinase pim-3; experiment: Inhibition of human Pim3 using RSRHSSYPAGT as substrate assessed as residual activity at 1 uM
[7] = biological target: T2, Serine/threonine-protein kinase pim-3; experiment: Inhibition of human Pim3 using RSRHSSYPAGT as substrate
[8] = system: PA-1; experiment: Antiproliferative activity against human PA1 cells after 48 hrs by resazurin reduction test; type: functional, cell-based
Summary of the method: (§1)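 Cells kept as monolayers in Glutamax MEM with Earle's salts, 10% fetal calf serum, sodium pyruvate, non-essential amino acids and gentamicin, 37 °C, 5% CO2. Seeded at 5 × 10³ cells/well, adhered 16 h, then given drug from 20 mM DMSO stock for 48 h continuously. Resazurin (25 μg/mL, 1 h, 37 °C) fluorescence read at ex 530/em 590 nm. IC50 taken from concentration–survival curve versus control wells, blank subtracted.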

[9] = system: PC-3; experiment: Antiproliferative activity against human PC3 cells after 48 hrs by resazurin reduction test; type: functional, cell-based; summary of the method: as §1
[10] = system: DU-145; experiment: Antiproliferative activity against human DU145 cells after 48 hrs by resazurin reduction test; type: functional, cell-based; summary of the method: as §1
[11] = biological target: T1, Serine/threonine-protein kinase pim-1; experiment: Inhibition of human Pim1 using RSRHSSYPAGT as substrate
Target sequence in this assay (P11309 whole entry): as the sequence (P11309 whole entry, looked up) above

[12] = Antiproliferative activity against human fibroblasts after 48 hrs by resazurin reduction test; type: cell-based; conditions: Fibroblast; summary of the method: as §1
[13] = system: PA-1; experiment: Antiproliferative activity against human PA1 cells assessed as growth inhibition at 1 uM after 48 hrs by resazurin reduction test; type: functional, cell-based
Summary of the method: (§2)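 PA1 and PC3 cells seeded at 5 × 10³ per well, adhered 16 h, then exposed 48 h continuously to a single drug concentration (1 or 10 μM) from 20 mM DMSO stock. Growth read by resazurin reduction (25 μg/mL, 1 h, 37 °C), fluorescence ex 530/em 590 nm, as survival relative to control wells after blank subtraction.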

[14] = system: PA-1; experiment: Antiproliferative activity against human PA1 cells assessed as growth inhibition at 10 uM after 48 hrs by resazurin reduction test; type: functional, cell-based; summary of the method: as §2
[15] = system: PC-3; experiment: Antiproliferative activity against human PC3 cells assessed as growth inhibition at 1 uM after 48 hrs by resazurin reduction test; type: functional, cell-based; summary of the method: as §2
[16] = system: PC-3; experiment: Antiproliferative activity against human PC3 cells assessed as growth inhibition at 10 uM after 48 hrs by resazurin reduction test; type: functional, cell-based; summary of the method: as §2

SMILES | Activity [1] [%] | Activity [2] [%] | Activity [3] [%] | Activity [4] [%] | Activity [5] [%] | Activity [6] [%] | IC50 [7] [µM] | growth inhibition (GI) [8] | growth inhibition (GI) [9] | growth inhibition (GI) [10] | IC50 [11] [µM] | IC50 [12] [µM] | IC50 ([8]; PA-1, 48 h) [µM] | IC50 ([9]; PC-3, 48 h) [µM] | IC50 ([10]; DU-145, 48 h) [µM] | growth inhibition (GI) [13] | growth inhibition (GI) [14] | growth inhibition (GI) [15] | growth inhibition (GI) [16]
COC(=O)c1cc2c([nH]c3cccc(N)c32)c2[nH]ccc12 | 39 | 90 | 77 | 93 | 16 | 40 | 0.41 | inactive | inactive | inactive |  |  |  |  |  |  |  |  | 
COC(=O)c1cc2c3ccccc3[nH]c2c2[nH]ccc12 | 15 | 57 | 75 | 95 | 24 | 47 | 0.5 |  |  |  | 3 | 8 | 27 | 6 | > 50 |  |  |  | 
Nc1cccc2[nH]c3c(cc(C(=O)O)c4cc[nH]c43)c12 | 87 | 103 | 89 | 101 | 55 | 103 |  |  |  |  |  |  |  |  |  | inactive | inactive | inactive | inactive
O=C(O)c1cc2c3ccccc3[nH]c2c2[nH]ccc12 | 70 | 90 | 93 | 100 | 65 | 101 |  |  |  |  |  |  |  |  |  | inactive | inactive | inactive | inactive
O=Cc1c[nH]c2c1ccc1c3ccccc3[nH]c12 |  |  |  |  |  |  |  |  |  |  |  | 21 |  |  |  |  |  |  | 
